In data set [1] the test system is P. falciparum D10 parasites. Kind of data set: P. falciparum replication assay. The class given is cell-based.
Data set [2] deals with P. falciparum ring stage parasites (food vacuole). In words: Phenotypic characterization of treated ring stage parasites. The class given is cell-based. Conditions: 24 hr, Giemsa smears. In short, it runs like this:
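Synchronized ring-stage cultures (2% parasitemia) were treated with a range of test compound concentrations or DMSO for 24 hr. Morphology was then examined on Giemsa-stained thin blood smears, and the food vacuole defect was scored as enlargement of this acidic organelle.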

The next data set relates to FP2, FP2′, and FP3. Kind of data set: Competitive ABPP with Cy5-DCG-04 in parasite lysates. Format: biochemical, P. falciparum. Conditions: D10 lysates, 30 min preincubation, 1 µM Cy5-DCG-04 1 hr.
Data set [3] addresses T1, FP1 (Plasmodium falciparum, UniProt P25805).
T1 sequence (P25805 333-569): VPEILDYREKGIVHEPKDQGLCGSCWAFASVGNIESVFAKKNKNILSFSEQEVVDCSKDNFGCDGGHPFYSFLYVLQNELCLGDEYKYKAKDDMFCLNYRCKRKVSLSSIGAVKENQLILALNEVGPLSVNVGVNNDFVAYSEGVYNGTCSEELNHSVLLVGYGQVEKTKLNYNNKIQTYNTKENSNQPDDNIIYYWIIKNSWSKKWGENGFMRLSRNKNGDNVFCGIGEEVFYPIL
In words: Competitive ABPP with Cy5-DCG-04 in parasite lysates. Conditions: D10 lysates, 30 min preincubation, 1 µM Cy5-DCG-04 1 hr. The class given is biochemical, P. falciparum. In short, it runs like this: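 Trophozoites were harvested 36 hr post-invasion, freed from RBCs with saponin, and extracted in PBS with 1% NP40. Soluble lysate was diluted 1:10 in acetate buffer (50 mM sodium acetate, 5 mM MgCl2, 5 mM DTT) and pretreated 30 min with test compound over a concentration range. Then 1 µM Cy5-DCG04 was added for 1 hr. Reactions were boiled in loading buffer, resolved by SDS-PAGE, and scanned for in-gel fluorescence.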

For data set [4], the target named is T1, FP1. Kind of data set: Falcipain inhibition in living parasites. Format: cell-based, P. falciparum.
The target of the next data set is T2, DPAP1 (Plasmodium falciparum, UniProt Q8IIJ9).
T2 sequence (Q8IIJ9 370-599 limits assumed): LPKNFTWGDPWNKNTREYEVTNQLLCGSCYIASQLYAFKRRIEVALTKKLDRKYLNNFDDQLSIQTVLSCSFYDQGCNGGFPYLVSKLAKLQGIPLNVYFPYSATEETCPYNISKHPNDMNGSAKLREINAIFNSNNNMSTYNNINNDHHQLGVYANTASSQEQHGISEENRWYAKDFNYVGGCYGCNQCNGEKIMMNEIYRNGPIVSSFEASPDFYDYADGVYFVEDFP
T2 sequence (Q8IIJ9 600-700 limits assumed): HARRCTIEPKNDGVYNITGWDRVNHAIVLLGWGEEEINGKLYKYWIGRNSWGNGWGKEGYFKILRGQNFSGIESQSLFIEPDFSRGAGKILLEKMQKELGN
T2 sequence (Q8IIJ9 28-209 limits assumed): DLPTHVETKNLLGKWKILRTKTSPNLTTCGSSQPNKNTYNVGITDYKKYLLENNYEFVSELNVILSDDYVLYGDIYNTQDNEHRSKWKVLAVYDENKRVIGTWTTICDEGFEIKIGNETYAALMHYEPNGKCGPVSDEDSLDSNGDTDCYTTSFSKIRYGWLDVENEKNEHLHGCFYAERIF
In words: Competitive ABPP with Cy5-DCG-04, DPAP1 labeling. Format: cell-based, P. falciparum. A digest of the protocol:
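A P. falciparum culture at 20% parasitemia and 2% hematocrit was exposed to graded test compound for 1 hr. Aliquots were lysed with 0.15% saponin in PBS. Parasite pellets were labelled for 1 hr with 1 µM Cy5-DCG04 in acetate buffer containing 1% NP40. After SDS-PAGE, DPAP1 band fluorescence was quantified and fitted to a sigmoidal dose-response curve to give IC50.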

A further data set relates to DPAP3. Kind of data set: Competitive ABPP with DPAP activity-based probe FY01. Format: biochemical, P. falciparum. Conditions: competitive ABPP with FY01, Figure S3.
The target in data set [5] is T3, recombinantly produced FP2 (Plasmodium falciparum, UniProt Q8I6U4).
T3 sequence (Q8I6U4 244-484): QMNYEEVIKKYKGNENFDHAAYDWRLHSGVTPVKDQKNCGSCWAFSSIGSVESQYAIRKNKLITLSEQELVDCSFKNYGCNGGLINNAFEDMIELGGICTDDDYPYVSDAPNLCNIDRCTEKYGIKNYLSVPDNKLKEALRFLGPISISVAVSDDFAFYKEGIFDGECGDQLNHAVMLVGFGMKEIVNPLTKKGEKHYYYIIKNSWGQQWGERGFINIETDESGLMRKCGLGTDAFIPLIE
Kind of data set: Kinetics of substrate turnover inhibition. Format: biochemical, P. falciparum. In short, it runs like this:
(§1)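 Fluorescence (ex 350 nm, em 460 nm) was followed for 2 hr at several inhibitor concentrations. Turnover relative to DMSO controls (v/v0) was fitted to an irreversible inhibition model; ki = kobs/[I].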

Data set [6] has as its target T4, recombinantly produced FP3 (Plasmodium falciparum, UniProt Q8IIL0).
T4 sequence (Q8IIL0 243-492): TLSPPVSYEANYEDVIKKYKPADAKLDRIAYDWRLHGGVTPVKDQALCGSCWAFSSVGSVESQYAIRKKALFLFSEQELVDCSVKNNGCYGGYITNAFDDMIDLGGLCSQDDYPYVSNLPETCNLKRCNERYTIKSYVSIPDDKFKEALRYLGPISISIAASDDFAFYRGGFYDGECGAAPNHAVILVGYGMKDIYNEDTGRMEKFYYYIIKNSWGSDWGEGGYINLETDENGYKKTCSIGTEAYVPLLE
Kind of data set: Kinetics of substrate turnover inhibition. Format: biochemical, P. falciparum. In short, it runs like this: as §1

The next data set addresses cathepsin L (Mus musculus, UniProt P06797). Format: cell-based. Conditions: mouse macrophages, 0.5 µM. In short, it runs like this: (§2)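 Bone marrow-derived mouse macrophages were preincubated with 0.5 or 5 µM test compound. Residual protease activity was then read in protein extracts by labelling with either a broad papain-like cysteine protease activity-based probe (cathepsins) or a proteasome-specific activity-based probe (proteasome).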

Data set [7] deals with cathepsins B, H, S, and Z. The class given is cell-based. Conditions: mouse macrophages, 5 µM. In short, it runs like this:
as §2

A further data set has as its system proteasome. The class given is cell-based. The following applies: mouse macrophages preincubated with 0.5 µM and 5 µM. In short, it runs like this: as §2
The test system of data set [8] is proteins in the 28 kDa region (food vacuole falcipains). In words: Labeling of intact schizonts with rhodamine probes. The class given is cell-based, P. falciparum. Conditions: pretreatment with 10 µM nonfluorescent compound, then 10 µM RhSym4 1 hr. In short, it runs like this: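 Purified schizonts were pretreated with 10 µM nonfluorescent competitor or DMSO. They were then incubated 1 hr with 10 µM rhodamine-tagged probe in PBS. Samples were boiled in loading buffer, proteins resolved by SDS-PAGE, and labelled bands detected by flatbed fluorescence scanning.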

A further data set has as its system red blood cells (RBCs). Conditions: even at the highest tested concentrations (>25 µM); ref Conroy et al., 2010; cited from earlier work.

Results on 1 compound are retold here after PMC3601557 (Chemistry & biology, 2012).

Molecules are shown by their SMILES. Entries after “also recorded” stand apart in the source; their conditions may differ.

Broadly, the IC50 is the concentration that gives 50% inhibition. A higher IC50 goes with a need for much substance.

cathepsin L, sequence (P06797 114-334): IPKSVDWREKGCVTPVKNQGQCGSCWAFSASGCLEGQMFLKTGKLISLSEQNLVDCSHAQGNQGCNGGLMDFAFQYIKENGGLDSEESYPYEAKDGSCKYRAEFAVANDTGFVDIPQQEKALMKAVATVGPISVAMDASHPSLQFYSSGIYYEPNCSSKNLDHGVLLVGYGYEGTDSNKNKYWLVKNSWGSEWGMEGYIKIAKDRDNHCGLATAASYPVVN

Take `CC[C@H](C)[C@@H](C(=O)O[C@@H](CC(C)C)C(=O)N[C@@H](CC(C)C)C(=O)N[C@@H](C)/C=C/C(=O)N1C(=O)C=C(OC)[C@@H]1C)N(C)C` [Sym4, symplostatin 4]: the “fold higher concentration for parasite killing than for food vacuole defect” value in data set [1] (EC50 0.7 µM versus 0.1 µM) is given as 7 fold. The “fold more potent than Sym4^mmp → Ala (EC50)” value in [1] (replication assay, 75 hr) is listed as 40 fold. The “concentration causing swollen food vacuole phenotype” value in data set [2] is listed as 0.1 µM. Further, the “concentration inhibiting Cy5-DCG-04 labeling of FP2, FP2′, and FP3” value in the data set with FP2, FP2′, and FP3 is given as 1.5 nM. For the same compound, the “concentration inhibiting Cy5-DCG-04 labeling of FP1” value on FP1 [3] is given as more than 1.6 µM. The compound further came in with an IC50 on FP1 [4] of 0.14 ± 0.023 µM. Further, the “inhibition of DPAP1” value is on record as “neither DPAP1 (Figure 4) nor DPAP3 (Figure S3) is inhibited” on DPAP1 (competitive ABPP with Cy5-DCG04, Figure 4) and “did not inhibit” on DPAP1 (living parasites, 1 hr, at 1 µM). Moreover, the “inhibition of DPAP3” value in the data set with DPAP3 is listed as “neither DPAP1 (Figure 4) nor DPAP3 (Figure S3) is inhibited”. Also, the mode of inhibition result in data set [5] and in data set [6] was “irreversible inhibitor” throughout. The “inhibition of cathepsin L” value on cathepsin L is reported as “inhibit; also recorded: inhibits a large portion”. Besides, the “inhibition of cathepsins B, H, S, and Z” value in data set [7] is “also inhibited; also recorded: required ten times higher concentrations (i.e., 5 µM) to reach the same inhibition level”. The “inhibition of the proteasome” value in the data set with proteasome is “did not inhibit; also recorded: does not inhibit”. In addition, in data set [8], the “competition of RhSym4 labeling” value is listed as “sensitive to preincubation”. Also, the “lysis of red blood cells” value in the data set on red blood cells (RBCs) is given as “no lysis”.
